A word on the T/C: it is the ratio of treated to control.

The source of these data is ChEMBL document CHEMBL3227962, “Synthesis of hydroxy- and amino-substituted benzohydroxamic acids: inhibition of ribonucleotide reductase and antitumor activity” (J Med Chem, 1979).

The subject of data set [1] is L1210. Put plainly: Antitumor activity against mouse L1210 cells allografted in C6D2F1 mouse at 100 to 1000 mg/kg, ip for 8 days starting from day 1 of challenge relative to control. As to conditions: dose mg/kg 100-1000; route intraperitoneal.
In data set [2] the test system is L1210. Put plainly: Antitumor activity against ip dosed mouse L1210 cells allografted in C6D2F1 mouse assessed as dose to achieve maximum life span administered for 8 days starting from day 1 of challenge. It counts as functional. In outline:
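L1210 leukemia propagated in DBA/2 mice; diluted ascitic fluid (0.10 mL, 10^5 cells) injected ip into female C6D2F1 mice (~20 g) on day 0. Compounds given ip once daily for 8 days from day 1, generally three doses in the 100–1000 mg/kg range, 8 mice per dose; other doses per toxicity. Read-out: life span as T/C %.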

The species named for data set [3] is Rattus norvegicus. Put plainly: Inhibition of ribonucleotide reductase purified from rat Novikoff hepatoma assessed as inhibition of [3H]CDP to [3H]dCDP conversion after 40 mins. Summed up:
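Ribonucleotide reductase was partially purified from Novikoff hepatoma. The 0.34 mL mix held 3 µCi [3H]CDP (14–19 Ci/mmol), 3.3 mM ATP, 5.9 mM MgCl2, 8.8 mM Hepes pH 7.5, 15 mM DTT and 0.4–1.3 mg enzyme protein, incubated 40 min at 30 °C. Vehicle was water, ≤1% ethanol or 2% DMSO. Each inhibitor was tested at ≥3 concentrations, with actives repeated. ID50 was read from graphs.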

Data set [4] concerns L1210. Briefly: Antitumor activity against mouse L1210 cells allografted in C6D2F1 mouse at 125 mg/kg, ip for 8 days starting from day 1 of challenge relative to control. It counts as functional. As to conditions: route intraperitoneal.
Data set [5] concerns L1210. Put plainly: Antitumor activity against mouse L1210 cells allografted in C6D2F1 mouse at 75 mg/kg, ip for 8 days starting from day 1 of challenge relative to control. It counts as functional. The following applies: route intraperitoneal.
For data set [6], the system named is L1210. Put plainly: Antitumor activity against mouse L1210 cells allografted in C6D2F1 mouse at 320 mg/kg, ip for 8 days starting from day 1 of challenge relative to control. The following applies: route intraperitoneal. It counts as functional.
For data set [7], the species on record is Rattus norvegicus. Briefly: Ratio of hydroxyurea ID50 to compound ID50 for ribonucleotide reductase purified from rat Novikoff hepatoma assessed as inhibition of [3H]CDP to [3H]dCDP conversion after 40 mins.
In data set [8] the test system is L1210. Briefly: Antitumor activity against mouse L1210 cells allografted in C6D2F1 mouse at 300 mg/kg, ip for 8 days starting from day 1 of challenge relative to control. The following applies: route intraperitoneal. It counts as functional.
Data set [9] concerns L1210. Put plainly: Antitumor activity against mouse L1210 cells allografted in C6D2F1 mouse at 200 mg/kg, ip for 8 days starting from day 1 of challenge relative to control. It counts as functional. As to conditions: route intraperitoneal.
Data set [10] deals with L1210. Briefly: Antitumor activity against mouse L1210 cells allografted in C6D2F1 mouse at 63 mg/kg, ip for 8 days starting from day 1 of challenge relative to control. The following applies: route intraperitoneal. It counts as functional.
Data set [11] deals with L1210. Put plainly: Antitumor activity against mouse L1210 cells allografted in C6D2F1 mouse at 600 mg/kg, ip for 8 days starting from day 1 of challenge relative to control. The following applies: route intraperitoneal. It counts as functional.
For data set [12], the system named is L1210. Put plainly: Antitumor activity against mouse L1210 cells allografted in C6D2F1 mouse at 1000 mg/kg, ip for 8 days starting from day 1 of challenge relative to control. It counts as functional. As to conditions: route intraperitoneal.
Data set [13] relates to L1210. Put plainly: Antitumor activity against mouse L1210 cells allografted in C6D2F1 mouse at 700 mg/kg, ip for 8 days starting from day 1 of challenge relative to control. It counts as functional. As to conditions: route intraperitoneal.
Data set [14] deals with L1210. Briefly: Antitumor activity against mouse L1210 cells allografted in C6D2F1 mouse at 500 mg/kg, ip for 8 days starting from day 1 of challenge relative to control. It counts as functional. As to conditions: route intraperitoneal.
For data set [15], the system named is Mus musculus. Briefly: Toxicity in mouse L1210 cells allografted C6D2F1 mouse at 800 mg/kg, ip for 8 days measured on day 2. It counts as organism-based. Also on record: dose 800 mg/kg, route intraperitoneal. As to conditions: in vivo, 192 h.
Data set [16] relates to L1210. Briefly: Antitumor activity against mouse L1210 cells allografted in C6D2F1 mouse at 800 mg/kg, ip for 8 days starting from day 1 of challenge relative to control. It counts as functional. As to conditions: route intraperitoneal.
Data set [17] has as its system L1210. Put plainly: Antitumor activity against mouse L1210 cells allografted in C6D2F1 mouse at 400 mg/kg, ip for 8 days starting from day 1 of challenge relative to control. It counts as functional. As to conditions: route intraperitoneal.
Data set [18] relates to L1210. Briefly: Antitumor activity against mouse L1210 cells allografted in C6D2F1 mouse at 100 mg/kg, ip for 8 days starting from day 1 of challenge relative to control. It counts as functional. The following applies: route intraperitoneal.
In data set [19] the test system is L1210. Briefly: Antitumor activity against mouse L1210 cells allografted in C6D2F1 mouse at 450 mg/kg, ip for 8 days starting from day 1 of challenge relative to control. It counts as functional. The following applies: route intraperitoneal.
In data set [20] the test system is Mus musculus. Briefly: Toxicity in mouse L1210 cells allografted C6D2F1 mouse at 500 mg/kg, ip for 8 days measured on day 3. It counts as organism-based. Also on record: dose 500 mg/kg, route intraperitoneal. As to conditions: in vivo, 192 h.
Data set [21] deals with L1210. Put plainly: Antitumor activity against mouse L1210 cells allografted in C6D2F1 mouse at 139 mg/kg, ip bid at interval of 1 hr between each dosing for 8 days starting from day 1 of challenge relative to control. It counts as functional. As to conditions: route intraperitoneal. In outline: (§1)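 Mice were female C6D2F1 of about 20 g, inoculated ip on day 0 with 10^5 L1210 ascites cells grown in DBA/2 mice. Drug was given ip twice daily at 139 mg/kg per dose for 8 days, varying the interval between the two daily injections. Read-out is the T/C % of life span.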

Data set [22] has as its system L1210. Briefly: Antitumor activity against mouse L1210 cells allografted in C6D2F1 mouse at 139 mg/kg, ip bid at interval of 5 hrs between each dosing for 8 days starting from day 1 of challenge relative to control. It counts as functional. As to conditions: route intraperitoneal. Summed up:
as §1

For data set [23], the system named is L1210. Briefly: Antitumor activity against mouse L1210 cells allografted in C6D2F1 mouse at 139 mg/kg, ip bid at interval of 3 hrs between each dosing for 8 days starting from day 1 of challenge relative to control. It counts as functional. The following applies: route intraperitoneal. In outline: as §1
For data set [24], the system named is L1210. Briefly: Antitumor activity against mouse L1210 cells allografted in C6D2F1 mouse at 139 mg/kg, ip bid at interval of 7 hrs between each dosing for 8 days starting from day 1 of challenge relative to control. The following applies: route intraperitoneal. It counts as functional. In outline:
as §1

For `Nc1ccc(C(=O)NO)cc1`, the T/C in [1] is recorded as 162%. The Activity in [2] was 500 mg/kg. Also, in data set [3], the ID50 was 150 µM.
In the same order, the values of `O=C(NO)c1cc(O)cc(O)c1` are 152%, 1000 mg/kg and 400 µM.
With `O=C(NO)c1ccc(O)cc1`, the T/C in [1] worked out at 124%. In data set [2], the Activity was 400 mg/kg. In addition, in [3], the ID50 worked out at 250 µM.
For the molecule `Nc1ccc(C(=O)NO)cc1N`, the T/C in [1] came to 140%. The Activity in data set [2] was 300 mg/kg. Besides, in data set [3], the ID50 came to 40 µM.
For `O=C(NO)c1ccc(O)cc1O` the same measures were 142%, 500 mg/kg and 250 µM.
For the molecule `O=C(NO)c1ccc(O)c(O)c1O`, the T/C worked out at 130% in data set [1]; 130% in data set [4]; 109% in [5]; 46% in data set [6]; 92% in data set [8]; 108% in [9]. In [10], the T/C was 111%. For the same molecule, the Activity in data set [2] came out at 125 mg/kg. Also, the Ratio in data set [7] came out at 140. Also, in data set [3], the ID50 came to 3.5 µM.
`O=C(NO)c1cc(O)ccc1O` gave a T/C in [1] of 130%. In addition, the Activity in data set [2] is 300 mg/kg. Besides, in data set [3], the ID50 amounted to 200 µM.
Turning to `O=C(NO)c1cccc(O)c1`, the T/C in [11] was 156%; in [1] it was 177%; in data set [12] it was 68%; in data set [13], 148%; in [9], 123%; in data set [14], 177%. Moreover, in [2], the Activity amounted to 500 mg/kg. The ID50 in data set [3] came to 350 µM.
In turn, `Nc1cccc(C(=O)NO)c1` registered a T/C in [1] of 110%. For the same molecule, in data set [2], the Activity is 500 mg/kg. For the same molecule, in [3], the ID50 came out at 350 µM.
In the same order, the values of `O=C(NO)c1ccccc1` [BENZOHYDROXAMATE] are 144%, 500 mg/kg and 400 µM.
Molecule `O=C(NO)c1ccccc1O` [SALICYLHYDROXAMIC ACID] returned a T/C in [1] of 147%. In data set [2], the Activity stood at 500 mg/kg. In data set [3], the ID50 was 150 µM.
In the same order, the values of `Nc1ccc(C(=O)NO)c(O)c1` are 115%, 1000 mg/kg and 200 µM.
In turn, `NC(=O)NO` [HYDROXYUREA] came in with a T/C in data set [1] of 162%. In addition, the Activity in data set [2] was 2500 mg/kg. Also, in [3], the ID50 came to 500 µM.
Regarding `O=C(NO)c1ccc(O)c(O)c1`, the T/C in [11] is 203%; in data set [1] it was 203%; in data set [16], 28%; in [17], 154%; in data set [8], 156%; in data set [14], 184%. Also, the T/C in [18] is given as 125%. In addition, the Activity result in data set [15] is “Toxic”; in data set [2], 600 mg/kg. Besides, the ID50 in data set [3] was 30 µM.
For the molecule `O=C(NO)c1cccc(O)c1O`, the T/C in data set [1] is 136%; in data set [8] it was 107%; in data set [9], 136%; in data set [19], 103%; in [14] it was 100%. Also, the Activity in [2] was 200 mg/kg; in data set [20], “Toxic”. Besides, the ID50 in data set [3] was 8 µM.
`O=C(NO)c1c(O)cccc1O`: the ID50 in data set [3] came out at 100 µM.
`O=C(NO)c1cc(O)c(O)c(O)c1`: the T/C in data set [1] was determined as 153%; in data set [21], 151%; in [16] it was 56%; in data set [22], 189%; in data set [23], 168%; in data set [24] it was 172%. Moreover, the T/C in data set [17] is listed as 153%; in data set [9], 147%; in data set [18], 125%. Besides, the Activity in data set [2] was 400 mg/kg. Also, the ID50 in data set [3] came to 10 µM.
Molecule `Nc1ccccc1C(=O)NO` gave a T/C in data set [1] of 150%. Besides, in [2], the Activity is 500 mg/kg. Moreover, in data set [3], the ID50 was 120 µM.
